Data reported in ChEMBL document CHEMBL4007486, “Prospective Evaluation of Free Energy Calculations for the Prioritization of Cathepsin L Inhibitors” (J Med Chem, 2017).

Assays:
[1] = target: T1, Procathepsin L (Homo sapiens, UniProt P07711); test: Inhibition of human Cathepsin L by fluorescence assay based Cheng-Prusoff equation analysis
Procedure, shortened: (§1)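 Fluorescence-based enzymatic assay against human cathepsin L, run as previously described. IC50 was measured, and Ki was then calculated from it with the Cheng-Prusoff equation.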

[2] = Lipophilicity, logD of the compound; type: physicochemical; settings: octanol/water
[3] = target: T1, Procathepsin L; test: Inhibition of human Cathepsin L; procedure, shortened: as §1

T1 sequence (P07711 whole entry): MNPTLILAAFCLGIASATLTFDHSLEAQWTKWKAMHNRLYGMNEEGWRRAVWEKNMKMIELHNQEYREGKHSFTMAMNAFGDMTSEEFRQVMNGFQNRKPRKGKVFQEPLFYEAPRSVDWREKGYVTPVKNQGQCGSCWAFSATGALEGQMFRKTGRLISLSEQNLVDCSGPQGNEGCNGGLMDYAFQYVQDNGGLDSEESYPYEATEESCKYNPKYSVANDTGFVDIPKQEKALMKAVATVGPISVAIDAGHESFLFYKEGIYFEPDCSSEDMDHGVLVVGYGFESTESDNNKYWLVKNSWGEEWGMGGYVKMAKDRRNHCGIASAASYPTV

| SMILES | Ki [1] [nM] | logD [2] | Ki [3] [nM] |
| --- | --- | --- | --- |
| N#Cc1ncc(F)c(N(Cc2ccc3c(c2)OCO3)CC2CC2)n1 | 77 | 3.02 |  |
| N#Cc1ncc(F)c(N(Cc2ccc3c(c2)OCO3)C2CCCCC2)n1 |  |  | 200 |
| N#Cc1ncc(F)c(N(Cc2ccc3c(c2)OCO3)[C@H]2CC[C@@H](C(F)(F)F)CC2)n1 | 3500 |  |  |
| CC(C)[C@H]1CC[C@@H](N(Cc2ccc3c(c2)OCO3)c2nc(C#N)ncc2F)CC1 | 3020 | 2.74 |  |
| N#Cc1ncc(F)c(N(Cc2ccc3c(c2)OCO3)C2CCSCC2)n1 | 515 | 3.61 |  |
| N#Cc1ncc(F)c(N(CCCc2noc(-c3ccccc3)n2)Cc2ccc3c(c2)OCO3)n1 | 91 |  |  |
| Cc1cc(OCCN(Cc2ccc3c(c2)OCO3)c2nc(C#N)ncc2F)cc(C)c1Cl | 1430 | 2.32 |  |
| N#Cc1ncc(F)c(N(CCC(F)(F)F)Cc2ccc3c(c2)OCO3)n1 | 25 | 3.16 |  |
| N#Cc1ncc(F)c(N(CCc2ccsc2)Cc2ccc3c(c2)OCO3)n1 | 671 |  |  |
| N#Cc1ncc(F)c(N(Cc2ccc(Cl)cc2)Cc2ccc3c(c2)OCO3)n1 | > 5100 |  |  |
| N#Cc1ncc(F)c(N(CCc2ccccn2)Cc2ccc3c(c2)OCO3)n1 | 3860 | 3.39 |  |
| Cc1nsc(N2CCC(N(Cc3ccc4c(c3)OCO4)c3nc(C#N)ncc3F)CC2)n1 | 411 | 3.49 |  |
| N#Cc1nc(N2CCOCC2)nc(N(Cc2ccc(Cl)cc2)C2CCCCC2)n1 |  |  | 13 |
| N#Cc1ncc(F)c(N(CCC2CCOCC2)Cc2ccc3c(c2)OCO3)n1 | 2790 | 3.46 |  |
| N#Cc1ncc(F)c(N(CCc2ccc(F)cc2)Cc2ccc3c(c2)OCO3)n1 | 279 |  |  |
| Cc1nc2n(c(=O)c1CCN(Cc1ccc3c(c1)OCO3)c1nc(C#N)ncc1F)CCCC2 | 1750 | 2.96 |  |
| N#Cc1ncc(F)c(N(Cc2ccc3c(c2)OCO3)[C@H]2CC[C@H](C(F)(F)F)CC2)n1 | > 5100 |  |  |
| N#Cc1ncc(F)c(N(CCc2ccncc2)Cc2ccc3c(c2)OCO3)n1 | 505 | 3.15 |  |
| N#Cc1ncc(F)c(N(CCCc2ccc(Cl)cc2)Cc2ccc3c(c2)OCO3)n1 | 27 |  |  |
| CC(C)=CCN(Cc1ccc2c(c1)OCO2)c1nc(C#N)ncc1F | 1010 |  |  |
| N#Cc1ncc(F)c(N(CCc2cccc(Br)c2)Cc2ccc3c(c2)OCO3)n1 | 358 |  |  |
| N#Cc1ncc(F)c(N(CCOc2ccc(Cl)cc2)Cc2ccc3c(c2)OCO3)n1 | 167 |  |  |
| N#Cc1ncc(F)c(N(Cc2ccc3c(c2)OCO3)CC2CCCC2)n1 | 12 |  |  |
| CC1(N(Cc2ccc3c(c2)OCO3)c2nc(C#N)ncc2F)CC1 | > 5100 | 3.38 |  |
| N#Cc1cccc(CCN(Cc2ccc3c(c2)OCO3)c2nc(C#N)ncc2F)c1 | 304 | 2.12 |  |

Results, then the molecule that gave them:

| Ki [1] [nM] | logD [2] | Ki [3] [nM] | SMILES |
| --- | --- | --- | --- |
| 77 |  |  | N#Cc1ncc(F)c(N(CCOc2ccccc2)Cc2ccc3c(c2)OCO3)n1 |
| > 5100 |  |  | N#Cc1ncc(F)c(N(Cc2ccc3c(c2)OCO3)c2ccc(OCC3CC3)cc2)n1 |
| 217 |  |  | N#Cc1ncc(F)c(N(CCc2ccccc2)Cc2ccc3c(c2)OCO3)n1 |
| 952 | 3.49 |  | N#Cc1ncc(F)c(N(Cc2ccc3c(c2)OCO3)c2ccc(F)cc2)n1 |
| 1020 |  |  | N#Cc1ncc(F)c(N(Cc2ccc3c(c2)OCO3)c2ccc(Oc3cccnc3)cc2)n1 |
| > 5100 |  |  | N#Cc1ncc(F)c(N(Cc2ccc3c(c2)OCO3)c2cccc(OCc3ccccc3)c2)n1 |
| 1800 | 3.44 |  | N#Cc1ncc(F)c(N(Cc2ccc3c(c2)OCO3)c2ccccc2)n1 |
| > 5100 |  |  | N#Cc1ncc(F)c(N(Cc2ccc3c(c2)OCO3)c2ccc(OCC(F)(F)F)cc2)n1 |
| > 5100 |  |  | CNCCc1cccc(N(Cc2ccc3c(c2)OCO3)c2nc(C#N)ncc2F)c1 |
| > 5100 |  |  | N#Cc1ncc(F)c(N(Cc2ccccc2)Cc2ccc3c(c2)OCO3)n1 |
| 5100 |  |  | CSc1cccc(N(Cc2ccc3c(c2)OCO3)c2nc(C#N)ncc2F)c1 |
| 123 |  |  | N#Cc1ncc(F)c(N(CCOc2ccc3ccccc3c2)Cc2ccc3c(c2)OCO3)n1 |
| 30 |  |  | COc1cccc(CCCN(Cc2ccc3c(c2)OCO3)c2nc(C#N)ncc2F)c1 |
